Several values for one entry are separate records, joined by “and”; a condition that tells them apart may be missing. Equal entries are not always repeated.
How the values were obtained:
[1] = tested on: human; assay: concentration in blood after dosing; negative times count back from the end of exposure; conditions: inhalation
How it was run: (§1)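 Concentration-versus-time or amount-versus-time points were compiled from published in vivo toxicokinetic studies and from two structured collections. The studies were found by PubMed searching, classifier screening and manual review. Points were mostly digitised from plot screenshots with WebPlotDigitizer, otherwise copied from tables, and kept in the reported units. Dose, route, subject details and medium were curated by hand from each paper, and sampling and analytical methods follow each source and were often unreported.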

[2] = tested on: human; assay: concentration in blood after dosing
How it was run: as §1

[3] = tested on: rat; assay: concentration in blood after dosing; conditions: dosed: octane, inhalation, duration: 2 hr, male, Fischer-344

Cc1ccc(C)c(C)c1 [1,2,4-trimethylbenzene]
concentration in blood [nM], [1], dosed: 1,2,4-trimethylbenzene, duration: 2 hr
Conditions | 2 ppm | 25 ppm
0.1241 h | 249 | –
0.1793 h | – | 3640
0.2345 h | 237 | –
0.2621 h | – | 3110
0.5655 h | 164 | 2420
0.9793 h | 87.2 | –
1.062 h | – | 1610
1.476 h | 95.1 | –
1.531 h | – | 1360
1.972 h | – | 989
2.524 h | 75.3 | 863
2.966 h | 51.5 | –
3.186 h | – | 790
3.517 h | – | 683
3.959 h | – | 614
11.99 h | – | 171
21.97 h | – | 134
248 s | 288 | 4170

concentration in blood [nM], dosed: 1,2,4-trimethylbenzene
Conditions | 2 ppm | 25 ppm
[1], -0.2345 h, duration: 2 hr, during exposure | 506 | –
[1], -0.2897 h, duration: 2 hr, during exposure | – | 7180
[1], -0.4552 h, duration: 2 hr, during exposure | – | 7540
[1], -0.4828 h, duration: 2 hr, during exposure | 516 | –
[1], -0.731 h, duration: 2 hr, during exposure | 433 | –
[1], -0.7862 h, duration: 2 hr, during exposure | – | 6910
[1], -0.9793 h, duration: 2 hr, during exposure | 409 | –
[1], -1.007 h, duration: 2 hr, during exposure | – | 6090
[1], -1.228 h, duration: 2 hr, during exposure | 327 | –
[1], -1.255 h, duration: 2 hr, during exposure | – | 6030
[1], -1.476 h, duration: 2 hr, during exposure | 291 | 4460
[1], -1.724 h, duration: 2 hr, during exposure | 231 | –
[1], -1.752 h, duration: 2 hr, during exposure | – | 3540
[1], -1.89 h, duration: 2 hr, during exposure | 147 | –
[1], -1.917 h, duration: 2 hr, during exposure | – | 2540
[1], -50 s, duration: 2 hr, during exposure | 552 | –
[1], -248 s, duration: 2 hr, during exposure | – | 7990
[2], 0.1793 h, inhalation, duration: 2 hr | – | 970
[2], 0.2345 h, inhalation, duration: 2 hr | 67.7 | –
[2], 0.5655 h, inhalation, duration: 2 hr | 52.6 | –
[2], 0.5931 h, inhalation, duration: 2 hr | – | 459
[2], 1.503 h, inhalation, duration: 2 hr | – | 658
[2], 2.579 h, inhalation, duration: 2 hr | – | 404
[2], 3.572 h, inhalation, duration: 2 hr | – | 314

CN1CCCC1=O [N-methyl-2-pyrrolidone]
[1], dosed: N-methyl-2-pyrrolidone, male
Conditions | concentration in blood [ng/mL]
0 h, 10 mg/m^3, duration: 8 hr | 470
0.8235 h, 53 mg/m^3, duration: 8 hr | 2010
0.9269 h, 80 mg/m^3, duration: 6 hr 10min | 942
0.9412 h, 10 mg/m^3, duration: 8 hr | 503
0.9412 h, 24 mg/m^3, duration: 8 hr | 701
0.986 h, 10 mg/m^3, duration: 6 hr 10min | 194
0.986 h, 40 mg/m^3, duration: 6 hr 10min | 412
1.824 h, 24 mg/m^3, duration: 8 hr | 492
1.824 h, 53 mg/m^3, duration: 8 hr | 1300
1.882 h, 10 mg/m^3, duration: 8 hr | 244
1.932 h, 10 mg/m^3, duration: 6 hr 10min | 153
1.932 h, 80 mg/m^3, duration: 6 hr 10min | 723
2.109 h, 40 mg/m^3, duration: 6 hr 10min | 346
3.765 h, 10 mg/m^3, duration: 8 hr | 139
3.765 h, 24 mg/m^3, duration: 8 hr | 277
3.765 h, 53 mg/m^3, duration: 8 hr | 757
3.823 h, 40 mg/m^3, duration: 6 hr 10min | 253
3.823 h, 80 mg/m^3, duration: 6 hr 10min | 516
4.06 h, 10 mg/m^3, duration: 6 hr 10min | 146
7.882 h, 53 mg/m^3, duration: 8 hr | 305
7.941 h, 24 mg/m^3, duration: 8 hr | 189
8 h, 10 mg/m^3, duration: 8 hr | 123
18.01 h, 80 mg/m^3, duration: 6 hr 10min | 92.6
18.25 h, 40 mg/m^3, duration: 6 hr 10min | 18.6
18.6 h, 10 mg/m^3, duration: 6 hr 10min | 55.7
19.88 h, 53 mg/m^3, duration: 8 hr | 91.4
19.94 h, 10 mg/m^3, duration: 8 hr | 85.9
19.94 h, 24 mg/m^3, duration: 8 hr | 63.9
145 s, 80 mg/m^3, duration: 6 hr 10min | 1530

[1], dosed: N-methyl-2-pyrrolidone, male, during exposure
Conditions | concentration in blood [ng/mL]
-281 s, 40 mg/m^3, duration: 6 hr 10min | 645
-212 s, 24 mg/m^3, duration: 8 hr | 806
-212 s, 53 mg/m^3, duration: 8 hr | 2610
-68 s, 10 mg/m^3, duration: 6 hr 10min | 308
-4.118 h, 53 mg/m^3, duration: 8 hr | 1610
-4 h, 10 mg/m^3, duration: 8 hr | 342
-4 h, 24 mg/m^3, duration: 8 hr | 971
-3.211 h, 80 mg/m^3, duration: 6 hr 10min | 963
-3.034 h, 10 mg/m^3, duration: 6 hr 10min | 182
-3.034 h, 40 mg/m^3, duration: 6 hr 10min | 449

CCC(C)(C)OC [tert-amyl methyl ether]
dosed: tert-amyl methyl ether
Conditions | concentration in blood [nM]
[1], 0.7676 h, 15 ppm, duration: 4 hr, male | 2300
[1], 1.198 h, 15 ppm, duration: 4 hr, male | 1900
[1], 2.571 h, 15 ppm, duration: 4 hr, male | 1140
[1], 7.198 h, 15 ppm, duration: 4 hr, male | 344
[1], 19.78 h, 15 ppm, duration: 4 hr, male | 86.8
[1], 338 s, 15 ppm, duration: 4 hr, male | 4220
[2], 0 h, 3.8 ppm, inhalation, duration: 4 hr | 589
[2], 2.022 h, 3.8 ppm, inhalation, duration: 4 hr | 208
[2], 2.034 h, 38.4 ppm, inhalation, duration: 4 hr | 1350
[2], 3.985 h, 38.4 ppm, inhalation, duration: 4 hr | 801
[2], 4.008 h, 3.8 ppm, inhalation, duration: 4 hr | 139
[2], 6.018 h, 38.4 ppm, inhalation, duration: 4 hr | 611
[2], 6.02 h, 3.8 ppm, inhalation, duration: 4 hr | 111
[2], 7.969 h, 38.4 ppm, inhalation, duration: 4 hr | 438
[2], 9.976 h, 38.4 ppm, inhalation, duration: 4 hr | 225
[2], 10.01 h, 3.8 ppm, inhalation, duration: 4 hr | 85
[2], 12.01 h, 38.4 ppm, inhalation, duration: 4 hr | 183
[2], 12.05 h, 3.8 ppm, inhalation, duration: 4 hr | 73.7
[2], 99 s, 38.4 ppm, inhalation, duration: 4 hr | 4500

[1], dosed: tert-amyl methyl ether, 15 ppm, duration: 4 hr, male, during exposure
Conditions | concentration in blood [nM]
-4 h | 6.05
-3.022 h | 1710
-1.895 h | 3490
-0.981 h | 3580

[2], dosed: tert-amyl methyl ether, oral
Conditions | concentration in blood [nM]
1.016 h, 15 mg | 145
1.043 h, 5 mg | 60.8
2.059 h, 15 mg | 70.2
2.113 h, 5 mg | 29.4
3.073 h, 5 mg | 13.9
4.009 h, 15 mg | 33
4.034 h, 5 mg | 9.2
6.041 h, 15 mg | 19.9
6.064 h, 5 mg | 6.34
8.046 h, 15 mg | 16.9
8.067 h, 5 mg | 3.85
9.995 h, 15 mg | 9.91
10.04 h, 5 mg | 3.13
12 h, 15 mg | 4.16

CCCCCCCC [octane]
concentration in blood, [3]
Conditions | 0.1291 h | 0.3815 h | 0.705 h | 171 s | 183 s
1000 ppm | 3810 ng/mL and 4510 ng/mL | 1730 ng/mL and 2020 ng/mL | 777 ng/mL and 960 ng/mL | 5730 ng/mL and 7180 ng/mL | –
5000 ppm | – | – | – | – | 30200 ng/mL and 25900 ng/mL and 22800 ng/mL

Source: EPA's CvTdb concentration-time database
